# Key:
# [1] = system: Fibroblast; assay: Incucyte cell viability with human fibroblast; type: toxicity, cell-based; conditions: 10 µM, compound concentration 10 uM; also: filed as whole numbers so only -1 and 0 and 1 occur
# [2] = system: HEK-293T; assay: Multiplex assay against HEK293T; type: toxicity, cell-based; conditions: human;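 as to Population Tubulin-Different-Phenotype (%): share of the cells with healthy nuclei that show this phenotype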
# Method in brief: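 Phenotypes for tubulin, mitochondrial mass and membrane permeability are expressed as per cents of healthy-nucleus cells. Cells were stained live at seeding with Hoechst33342, BioTracker Green Microtubule Cytoskeleton Dye, MitoTracker Red and Annexin V Alexa Fluor 680, then imaged after compound addition on a CQ1 microscope at 37°C and 5% CO2. Machine-learning gating in CellPathfinder separated Hoechst high-intensity objects from normal cells, divided normal cells by nuclear state (healthy, pyknosed, fragmented) and divided pyknosed cells into mitotic or apoptotic.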
# [3] = 12 h, 1 µM, compound concentration 1 uM, replicate 1
# [4] = 12 h, 1 µM, compound concentration 1 uM, replicate 2
# [5] = 12 h, 10 µM, compound concentration 10 uM, replicate 1
# [6] = 12 h, 10 µM, compound concentration 10 uM, replicate 2
# [7] = 24 h, 1 µM, compound concentration 1 uM, replicate 1
# [8] = 24 h, 1 µM, compound concentration 1 uM, replicate 2
# [9] = 24 h, 10 µM, compound concentration 10 uM, replicate 1
# [10] = 24 h, 10 µM, compound concentration 10 uM, replicate 2
# [11] = 48 h, 1 µM, compound concentration 1 uM, replicate 1
# [12] = 48 h, 1 µM, compound concentration 1 uM, replicate 2
# [13] = 48 h, 10 µM, compound concentration 10 uM, replicate 1
# [14] = 48 h, 10 µM, compound concentration 10 uM, replicate 2
smiles,measurement,setting,value
CCCCN(CC)c1nc(C)nc2c1c(C)cn2-c1c(C)cc(C)cc1C.Cl,Growth Rate,"[1]; 0 h, replicate number 1, timepoint 0 hours",1
same,Growth Rate,"[1]; 6 h, replicate number 1, timepoint 6 hours",0
same,Growth Rate,"[1]; 12 h, replicate number 1, timepoint 12 hours",0
same,Growth Rate,"[1]; 18 h, replicate number 1, timepoint 18 hours",0
same,Growth Rate,"[1]; 24 h, replicate number 1, timepoint 24 hours",0
same,Population Apoptotic (%),[2]; [3],49%
same,Population Fragmented Nuclei (%),[2]; [3],15%
same,Population Healthy Nuclei (%),[2]; [3],45%
same,Population Hoechst High Intensity Objects (%),[2]; [3],16%
same,Population Membrane Permeable-Phenotype (%),[2]; [3],5%
same,Population Mitochondria Different-Phenotype (%),[2]; [3],79%
same,Population Mitotic Cells (%),[2]; [3],50%
same,Population Normal (%),[2]; [3],83%
same,Population Pyknosed Nuclei (%),[2]; [3],39%
same,Population Tubulin-Different-Phenotype (%),[2]; [3],32%
same,Total Cell Count,[2]; [3],241
same,Population Apoptotic (%),[2]; [4],11%
same,Population Fragmented Nuclei (%),[2]; [4],5%
same,Population Healthy Nuclei (%),[2]; [4],43%
same,Population Hoechst High Intensity Objects (%),[2]; [4],1%
same,Population Membrane Permeable-Phenotype (%),[2]; [4],6%
same,Population Mitochondria Different-Phenotype (%),[2]; [4],11%
same,Population Mitotic Cells (%),[2]; [4],88%
same,Population Normal (%),[2]; [4],98%
same,Population Pyknosed Nuclei (%),[2]; [4],51%
same,Population Tubulin-Different-Phenotype (%),[2]; [4],17%
same,Total Cell Count,[2]; [4],240
same,Population Apoptotic (%),[2]; [5],59%
same,Population Fragmented Nuclei (%),[2]; [5],13%
same,Population Hoechst High Intensity Objects (%),[2]; [5],8%
same,Population Membrane Permeable-Phenotype (%),[2]; [5],1%
same,Population Mitochondria Different-Phenotype (%),[2]; [5],95%
same,Population Mitotic Cells (%),[2]; [5],40%
same,Population Normal (%),[2]; [5],91%
same,Population Pyknosed Nuclei (%),[2]; [5],49%
same,Population Tubulin-Different-Phenotype (%),[2]; [5],75%
same,Total Cell Count,[2]; [5],236
same,Population Apoptotic (%),[2]; [6],27%
same,Population Fragmented Nuclei (%),[2]; [6],7%
same,Population Healthy Nuclei (%),[2]; [6],37%
same,Population Hoechst High Intensity Objects (%),[2]; [6],7%
same,Population Membrane Permeable-Phenotype (%),[2]; [6],6%
same,Population Mitochondria Different-Phenotype (%),[2]; [6],68%
same,Population Mitotic Cells (%),[2]; [6],72%
same,Population Normal (%),[2]; [6],92%
same,Population Pyknosed Nuclei (%),[2]; [6],54%
same,Population Tubulin-Different-Phenotype (%),[2]; [6],60%
same,Total Cell Count,[2]; [6],211
same,Population Apoptotic (%),[2]; [7],48%
same,Population Fragmented Nuclei (%),[2]; [7],16%
same,Population Healthy Nuclei (%),[2]; [7],41%
same,Population Hoechst High Intensity Objects (%),[2]; [7],13%
same,Population Membrane Permeable-Phenotype (%),[2]; [7],4%
same,Population Mitochondria Different-Phenotype (%),[2]; [7],61%
same,Population Mitotic Cells (%),[2]; [7],51%
same,Population Normal (%),[2]; [7],86%
same,Population Pyknosed Nuclei (%),[2]; [7],42%
same,Population Tubulin-Different-Phenotype (%),[2]; [7],36%
same,Total Cell Count,[2]; [7],247
same,Population Apoptotic (%),[2]; [8],15%
same,Population Fragmented Nuclei (%),[2]; [8],4%
same,Population Healthy Nuclei (%),[2]; [8],61%
same,Population Hoechst High Intensity Objects (%),[2]; [8],1%
same,Population Membrane Permeable-Phenotype (%),[2]; [8],9%
same,Population Mitochondria Different-Phenotype (%),[2]; [8],13%
same,Population Mitotic Cells (%),[2]; [8],84%
same,Population Normal (%),[2]; [8],98%
same,Population Pyknosed Nuclei (%),[2]; [8],33%
same,Population Tubulin-Different-Phenotype (%),[2]; [8],21%
same,Total Cell Count,[2]; [8],308
same,Population Apoptotic (%),[2]; [9],64%
same,Population Fragmented Nuclei (%),[2]; [9],10%
same,Population Hoechst High Intensity Objects (%),[2]; [9],9%
same,Population Membrane Permeable-Phenotype (%),[2]; [9],1%
same,Population Mitochondria Different-Phenotype (%),[2]; [9],95%
same,Population Mitotic Cells (%),[2]; [9],35%
same,Population Normal (%),[2]; [9],90%
same,Population Pyknosed Nuclei (%),[2]; [9],37%
same,Population Tubulin-Different-Phenotype (%),[2]; [9],89%
same,Population Apoptotic (%),[2]; [10],29%
same,Population Fragmented Nuclei (%),[2]; [10],4%
same,Population Healthy Nuclei (%),[2]; [10],51%
same,Population Hoechst High Intensity Objects (%),[2]; [10],6%
same,Population Membrane Permeable-Phenotype (%),[2]; [10],4%
same,Population Mitochondria Different-Phenotype (%),[2]; [10],73%
same,Population Mitotic Cells (%),[2]; [10],70%
same,Population Normal (%),[2]; [10],93%
same,Population Pyknosed Nuclei (%),[2]; [10],44%
same,Population Tubulin-Different-Phenotype (%),[2]; [10],81%
same,Total Cell Count,[2]; [10],231
same,Population Apoptotic (%),[2]; [11],43%
same,Population Fragmented Nuclei (%),[2]; [11],20%
same,Population Healthy Nuclei (%),[2]; [11],46%
same,Population Hoechst High Intensity Objects (%),[2]; [11],12%
same,Population Membrane Permeable-Phenotype (%),[2]; [11],2%
same,Population Mitochondria Different-Phenotype (%),[2]; [11],26%
same,Population Mitotic Cells (%),[2]; [11],56%
same,Population Normal (%),[2]; [11],87%
same,Population Pyknosed Nuclei (%),[2]; [11],32%
same,Population Tubulin-Different-Phenotype (%),[2]; [11],22%
same,Total Cell Count,[2]; [11],315
same,Population Apoptotic (%),[2]; [12],15%
same,Population Fragmented Nuclei (%),[2]; [12],7%
same,Population Healthy Nuclei (%),[2]; [12],82%
same,Population Hoechst High Intensity Objects (%),[2]; [12],3%
same,Population Membrane Permeable-Phenotype (%),[2]; [12],4%
same,Population Mitochondria Different-Phenotype (%),[2]; [12],8%
same,Population Mitotic Cells (%),[2]; [12],84%
same,Population Normal (%),[2]; [12],96%
same,Population Pyknosed Nuclei (%),[2]; [12],10%
same,Population Tubulin-Different-Phenotype (%),[2]; [12],17%
same,Total Cell Count,[2]; [12],539
same,Population Apoptotic (%),[2]; [13],49%
same,Population Fragmented Nuclei (%),[2]; [13],13%
same,Population Healthy Nuclei (%),[2]; [13],67%
same,Population Hoechst High Intensity Objects (%),[2]; [13],9%
same,Population Membrane Permeable-Phenotype (%),[2]; [13],3%
same,Population Mitochondria Different-Phenotype (%),[2]; [13],74%
same,Population Mitotic Cells (%),[2]; [13],50%
same,Population Normal (%),[2]; [13],90%
same,Population Pyknosed Nuclei (%),[2]; [13],19%
same,Population Tubulin-Different-Phenotype (%),[2]; [13],70%
same,Total Cell Count,[2]; [13],365
same,Population Apoptotic (%),[2]; [14],36%
same,Population Fragmented Nuclei (%),[2]; [14],7%
same,Population Healthy Nuclei (%),[2]; [14],74%
same,Population Hoechst High Intensity Objects (%),[2]; [14],2%
same,Population Membrane Permeable-Phenotype (%),[2]; [14],0%
same,Population Mitochondria Different-Phenotype (%),[2]; [14],54%
same,Population Mitotic Cells (%),[2]; [14],63%
same,Population Normal (%),[2]; [14],97%
same,Population Pyknosed Nuclei (%),[2]; [14],18%
same,Population Tubulin-Different-Phenotype (%),[2]; [14],67%
same,Total Cell Count,[2]; [14],337

# From ChEMBL document CHEMBL4689842, “EUbOPEN Chemogenomics Library wave 1” (2021)
